{"source": "ChEMBL document CHEMBL4000179", "about": "“An Orally Active Bradykinin B1 Receptor Antagonist Engineered as a Bifunctional Chimera of Sunflower Trypsin Inhibitor” (J Med Chem, 2017)", "key": {"[1]": {"biological_target": "T1, Serine protease 1 (Bos taurus) (UniProt P00760)", "T1 sequence (whole entry)": "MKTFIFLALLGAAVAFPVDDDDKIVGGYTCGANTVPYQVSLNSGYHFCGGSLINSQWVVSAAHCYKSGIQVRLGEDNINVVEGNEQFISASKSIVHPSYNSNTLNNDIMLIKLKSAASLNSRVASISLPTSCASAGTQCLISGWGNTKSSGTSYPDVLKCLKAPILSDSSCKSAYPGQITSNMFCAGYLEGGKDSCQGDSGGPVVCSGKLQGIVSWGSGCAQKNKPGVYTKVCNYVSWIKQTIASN", "assay": "Inhibition of bovine beta-trypsin up to 100 uM using BAPNA as substrate preincubated for 15 mins followed by substrate addition measured over 60 mins by spectrometric method", "outline": "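Trypsin activity was measured at 37°C with the chromogenic substrate BAPNA (N-α-benzoyl-DL-arginine 4-nitroanilide), reading absorbance at 405 nm. […] Runs were in triplicate, reported as mean ± SD.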"}, "HeLa": {"tested_on": "HeLa", "assay": "Cytotoxicity against human HeLa cells up to 40 uM after 24 hrs by PrestoBlue cell viability assay", "type": "cell-based"}, "Mus musculus [2]": {"tested_on": "Mus musculus", "assay": "Analgesic activity in ICR mouse assessed as increase in pain response latency at 0.3 to 10 mg/kg administered through oral gavage 30 mins prior to test by hot plate assay relative to control", "type": "functional", "outline": "(§1)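 Mouse hot plate test with hind paw-licking as the nociceptive end point. Peptides were given i.p. or p.o. at several doses, with phosphate-buffered saline as the control. Response latency was compared with each animal's baseline latency and expressed as percent increment in response time.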"}, "[3]": {"assay": "Stability in pH 7 phosphate buffer at 0.1 mM at 100 degC after 6 hrs by HPLC-MS analysis", "type": "physicochemical", "conditions": "read-out: Stability", "outline": "(§2)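 Peptides were boiled at 100 °C, exposed to hydrochloride solution, or incubated with proteases for up to 6 h. Integrity was determined by HPLC and MS.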"}, "[4]": {"assay": "Stability in 0.2 M aqueous HCl after 6 hrs by HPLC-MS analysis", "type": "physicochemical", "conditions": "read-out: Stability", "outline": "as §2"}, "Mus musculus [5]": {"tested_on": "Mus musculus", "assay": "Analgesic activity in ICR mouse assessed as increase in pain response latency at 0.03 to 1 mg/kg,ip measured after 10 mins by hot plate assay relative to control", "type": "functional, organism-based", "outline": "as §1"}, "[6]": {"assay": "Stability of the compound assessed as trypsin (unknown origin)-mediated compound degradation at enzyme to peptide ratio of 1:50 after 6 hrs by HPLC-MS analysis", "type": "ADME", "conditions": "human", "outline": "as §2"}, "[7]": {"assay": "Stability of the compound assessed as pepsin (unknown origin)-mediated compound degradation at enzyme to peptide ratio of 1:50 after 6 hrs by HPLC-MS analysis", "type": "ADME", "conditions": "human; for Stability: 6 h", "outline": "as §2"}, "[8]": {"assay": "Metabolic stability in human serum assessed as parent compound remaining after 6 hrs by UPLC method", "type": "ADME, cell-free", "conditions": "read-out: Stability", "outline": "(§3)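 Peptides were incubated in human serum for up to 6 h, sampled at time points, and the intact fraction was expressed relative to 0 h. Runs were in triplicate, reported as mean ± SD.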"}, "B1 bradykinin receptor": {"biological_target": "T2, B1 bradykinin receptor (Homo sapiens, UniProt P46663)", "T2 sequence (P46663 whole entry)": "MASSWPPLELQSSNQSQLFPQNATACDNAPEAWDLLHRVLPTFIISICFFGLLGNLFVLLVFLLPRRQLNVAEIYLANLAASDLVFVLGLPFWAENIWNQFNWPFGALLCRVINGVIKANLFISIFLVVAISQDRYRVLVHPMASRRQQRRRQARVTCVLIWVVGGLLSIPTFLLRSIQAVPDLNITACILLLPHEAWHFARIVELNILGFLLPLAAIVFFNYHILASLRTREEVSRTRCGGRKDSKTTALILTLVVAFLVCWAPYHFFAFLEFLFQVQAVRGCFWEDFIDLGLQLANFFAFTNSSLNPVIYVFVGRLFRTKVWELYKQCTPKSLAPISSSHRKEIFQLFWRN", "assay": "Antagonist activity against bradykinin B1 receptor in human HeLa cells assessed as inhibition of Des-Arg9-BK-induced increase in intracellular Ca2+ level by Fluro-4 direct calcium dye based fluorescence assay", "type": "functional, cell-based", "outline": "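HeLa cells were pre-loaded with fluo-4 Direct dye and pretreated with peptide at 0 to 10 µM. B1 agonist des-Arg9-BK (100 nM) was then added to raise intracellular Ca2+, read as fluorescence change.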"}, "Mus musculus [9]": {"tested_on": "Mus musculus", "assay": "Analgesic activity in ICR mouse assessed as increase in pain response latency at 1 mg/kg,ip measured after 10 mins by hot plate assay relative to control", "type": "functional", "outline": "as §1"}, "[10]": {"assay": "Drug uptake in ICR mouse serum at 10 mg/kg, po after 4 hrs", "type": "ADME, organism-based", "conditions": "read-out: Drug uptake", "outline": "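Peptide was given orally at 10 mg/kg, and its serum concentration was measured 4 h later.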"}, "Serine protease 1": {"biological_target": "T3, Serine protease 1 (Bos taurus, UniProt P00760)", "T3 sequence (P00760 whole entry)": "T1 sequence (whole entry)", "assay": "Inhibition of bovine beta-trypsin using BAPNA as substrate preincubated for 15 mins followed by substrate addition measured over 60 mins by Dixon plot analysis"}, "Mus musculus [11]": {"tested_on": "Mus musculus", "assay": "Analgesic activity in ICR mouse assessed as increase in pain response latency at 10 mg/kg administered through oral gavage 30 mins prior to test by hot plate assay relative to control", "type": "functional", "outline": "as §1"}, "Serum": {"tested_on": "Serum", "assay": "Metabolic stability in human serum after 2 hrs by UPLC method", "type": "ADME, cell-free", "outline": "as §3"}}, "note": "Activity calls are given as the source filed them. No cut-off for these calls is given here. Where a SMILES comes first, the peptide text is derived from it. Bridges are numbered along the chain shown (N, C = ends)."}
{"compound": "CC[C@H](C)[C@@H]1NC(=O)[C@@H]2CCCN2C(=O)[C@@H]2CCCN2C(=O)[C@H]([C@@H](C)CC)NC(=O)[C@H](CO)NC(=O)[C@H](CCCCN)NC(=O)[C@H]([C@@H](C)O)NC(=O)[C@@H]2CSSC[C@H](NC1=O)C(=O)N[C@@H](Cc1ccccc1)C(=O)N1CCC[C@H]1C(=O)N[C@@H](CC(=O)O)C(=O)NCC(=O)N[C@@H](CCCNC(=N)N)C(=O)N2", "values": [{"measurement": "inhibition", "setting": "[1]", "value": "Active"}, {"measurement": "Activity", "setting": "HeLa", "value": "Non-Toxic"}, {"measurement": "Activity", "setting": "Mus musculus [2]", "value": "inactive"}, {"measurement": "remaining at 6 h, 100 µM", "setting": "[3]", "value": "> 80", "unit": "%"}, {"measurement": "remaining at 6 h", "setting": "[4]", "value": "> 80", "unit": "%"}, {"measurement": "Activity", "setting": "Mus musculus [5]", "value": "inactive"}]}
{"compound": "CC(C)C[C@@H]1NC(=O)[C@@H]2CCCN2C(=O)[C@H](CO)NC(=O)[C@H](Cc2ccccc2)NC(=O)CNC(=O)[C@@H]2CCCN2C(=O)[C@@H]2CCCN2C(=O)[C@H](CCCNC(=N)N)NC(=O)[C@H](CCCCN)NC(=O)[C@@H](NC(=O)[C@H](CCCNC(=N)N)NC(=O)CN)CSSC[C@@H](C(=O)N[C@@H](Cc2ccccc2)C(=O)N2CCC[C@H]2C(=O)N[C@@H](CC(=O)O)C(=O)O)NC1=O", "note": "(H-GRCKRPPGFSPLCFPD-OH; disulfide 3-13)", "values": [{"measurement": "Activity", "setting": "HeLa", "value": "Non-Toxic"}, {"measurement": "remaining at 6 h, 100 µM", "setting": "[3]", "value": "> 80", "unit": "%"}, {"measurement": "remaining at 6 h", "setting": "[4]", "value": "> 80", "unit": "%"}, {"measurement": "Stability", "setting": "[6]", "value": "Unstable"}, {"measurement": "Stability", "setting": "[7]", "value": "Unstable"}]}
{"compound": "CC[C@H](C)[C@@H]1NC(=O)[C@@H]2CCCN2C(=O)[C@@H]2CCCN2C(=O)[C@H]([C@@H](C)CC)NC(=O)[C@H](CO)NC(=O)[C@H](CCCCN)NC(=O)[C@H]([C@@H](C)O)NC(=O)[C@@H]2CSSC[C@H](NC1=O)C(=O)N[C@@H](CCCCN)C(=O)N[C@@H](CCCNC(=N)N)C(=O)N1CCC[C@H]1C(=O)N1CCC[C@H]1C(=O)NCC(=O)N[C@@H](Cc1ccccc1)C(=O)N[C@@H](CO)C(=O)N1CCC[C@H]1C(=O)N[C@@H](CC(C)C)C(=O)N2", "note": "(cyclo(CKRPPGFSPLCTKSIPPI); disulfide 1-11)", "values": [{"measurement": "remaining at 6 h", "setting": "[8]", "value": "> 90", "unit": "%"}, {"measurement": "inhibition", "setting": "[1]", "value": "Active"}, {"measurement": "Activity", "setting": "HeLa", "value": "Non-Toxic"}, {"measurement": "IC50", "setting": "B1 bradykinin receptor", "value": 2000, "unit": "nM"}, {"measurement": "Activity", "setting": "Mus musculus [9]", "value": 125, "unit": "%"}, {"measurement": "remaining at 6 h, 100 µM", "setting": "[3]", "value": "> 80", "unit": "%"}, {"measurement": "remaining at 6 h", "setting": "[4]", "value": "> 80", "unit": "%"}, {"measurement": "Stability", "setting": "[6]", "value": "Stable"}, {"measurement": "Stability", "setting": "[7]", "value": "Stable"}, {"measurement": "concentration at 4 h", "setting": "[10]", "value": 11.5, "unit": "µM"}, {"measurement": "Ki", "setting": "Serine protease 1", "value": 5.12, "unit": "nM"}, {"measurement": "Activity", "setting": "Mus musculus [11]", "value": 71, "unit": "%"}]}
{"compound": "CC(C)C[C@@H]1NC(=O)[C@@H]2CCCN2C(=O)[C@H](CO)NC(=O)[C@H](Cc2ccccc2)NC(=O)CNC(=O)[C@@H]2CCCN2C(=O)[C@@H]2CCCN2C(=O)[C@H](CCCNC(=N)N)NC(=O)[C@H](CCCCN)NC(=O)[C@@H]2CSSC[C@H](NC1=O)C(=O)N[C@@H](Cc1ccccc1)C(=O)N1CCC[C@H]1C(=O)N[C@@H](CC(=O)O)C(=O)NCC(=O)N[C@@H](CCCNC(=N)N)C(=O)N2", "note": "(cyclo(CFPDGRCKRPPGFSPL); disulfide 1-7)", "values": [{"measurement": "remaining at 6 h", "setting": "[8]", "value": "> 90", "unit": "%"}, {"measurement": "inhibition", "setting": "[1]", "value": "inactive"}, {"measurement": "Activity", "setting": "HeLa", "value": "Non-Toxic"}, {"measurement": "IC50", "setting": "B1 bradykinin receptor", "value": 4040, "unit": "nM"}, {"measurement": "remaining at 6 h, 100 µM", "setting": "[3]", "value": "> 80", "unit": "%"}, {"measurement": "remaining at 6 h", "setting": "[4]", "value": "> 80", "unit": "%"}, {"measurement": "Stability", "setting": "[6]", "value": "Unstable"}, {"measurement": "Stability", "setting": "[7]", "value": "Stable"}]}
{"compound": "CC[C@H](C)[C@@H]1NC(=O)[C@@H]2CCCN2C(=O)[C@@H]2CCCN2C(=O)[C@H]([C@@H](C)CC)NC(=O)[C@H](CO)NC(=O)[C@H](CCCCN)NC(=O)[C@H]([C@@H](C)O)NC(=O)[C@@H](N)CSSC[C@@H](C(=O)N[C@@H](CCCCN)C(=O)N[C@@H](CCCNC(=N)N)C(=O)N2CCC[C@H]2C(=O)N2CCC[C@H]2C(=O)NCC(=O)N[C@@H](Cc2ccccc2)C(=O)N[C@@H](CO)C(=O)N2CCC[C@H]2C(=O)N[C@@H](CC(C)C)C(=O)O)NC1=O", "note": "(H-CTKSIPPICKRPPGFSPL-OH; disulfide 1-9)", "values": [{"measurement": "inhibition", "setting": "[1]", "value": "Active"}, {"measurement": "Activity", "setting": "HeLa", "value": "Non-Toxic"}, {"measurement": "remaining at 6 h, 100 µM", "setting": "[3]", "value": "> 80", "unit": "%"}, {"measurement": "remaining at 6 h", "setting": "[4]", "value": "> 80", "unit": "%"}, {"measurement": "Stability", "setting": "[6]", "value": "Unstable"}, {"measurement": "Stability", "setting": "[7]", "value": "Unstable"}]}
{"compound": "CC(C)C[C@H](NC(=O)[C@@H]1CCCN1C(=O)[C@H](CO)NC(=O)[C@H](Cc1ccccc1)NC(=O)CNC(=O)[C@@H]1CCCN1C(=O)[C@@H]1CCCN1C(=O)[C@H](CCCN=C(N)N)NC(=O)[C@@H](N)CCCCN)C(=O)O", "values": [{"measurement": "Activity", "setting": "HeLa", "value": "Non-Toxic"}, {"measurement": "Activity", "setting": "Mus musculus [2]", "value": "<10", "unit": "%"}, {"measurement": "Activity", "setting": "Mus musculus [9]", "value": 201, "unit": "%"}, {"measurement": "remaining at 6 h, 100 µM", "setting": "[3]", "value": "> 80", "unit": "%"}, {"measurement": "remaining at 6 h", "setting": "[4]", "value": "> 80", "unit": "%"}, {"measurement": "Stability", "setting": "[6]", "value": "Stable"}, {"measurement": "metabolised at 6 h", "setting": "[7]; pepsin, read-out: Drug degradation", "value": "> 50", "unit": "%"}, {"measurement": "Stability", "setting": "Serum", "value": "Unstable"}]}
